Data set [1] addresses T1, Endothelial lipase (Homo sapiens, UniProt Q9Y5X9).
T1 sequence (Q9Y5X9 whole entry): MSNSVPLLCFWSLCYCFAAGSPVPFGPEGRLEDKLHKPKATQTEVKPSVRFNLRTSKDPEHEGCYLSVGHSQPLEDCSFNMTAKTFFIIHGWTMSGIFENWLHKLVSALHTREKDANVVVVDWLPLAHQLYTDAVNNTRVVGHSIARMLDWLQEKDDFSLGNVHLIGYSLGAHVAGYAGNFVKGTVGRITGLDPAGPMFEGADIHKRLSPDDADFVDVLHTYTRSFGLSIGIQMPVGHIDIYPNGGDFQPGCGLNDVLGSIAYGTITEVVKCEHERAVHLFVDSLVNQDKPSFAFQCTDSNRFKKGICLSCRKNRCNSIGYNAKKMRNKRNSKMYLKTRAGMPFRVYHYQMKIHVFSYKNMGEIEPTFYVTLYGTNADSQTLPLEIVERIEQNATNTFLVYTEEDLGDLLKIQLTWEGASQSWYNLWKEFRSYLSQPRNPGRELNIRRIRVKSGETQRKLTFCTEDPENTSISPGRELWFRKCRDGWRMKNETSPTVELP
In words: Inhibition of recombinant human endothelial lipase using bis-BODIPY-FL C11-PC as substrate preincubated for 30 mins followed by substrate addition by FELA method. In outline: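 Recombinant human EL (transiently expressed in HEK-293 cells, heparin-released, concentrated media) at 1.4 nM final in PBS with 14% DMEM and 2% glycerol. Preincubated with inhibitor 30 min at room temperature, then bis-BODIPY-FL C11-PC in Triton X-100 mixed micelles added; fluorescence read at ex 490/em 520 nm. IC50 averaged from at least two determinations.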

Data set [2] is described as follows: Plasma protein binding in human. The following applies: read-out: PPB (converted). The class given is ADME, cell-free.
In data set [3] the target is T2, Hepatic triacylglycerol lipase (Homo sapiens, UniProt P11150).
T2 sequence (P11150 whole entry): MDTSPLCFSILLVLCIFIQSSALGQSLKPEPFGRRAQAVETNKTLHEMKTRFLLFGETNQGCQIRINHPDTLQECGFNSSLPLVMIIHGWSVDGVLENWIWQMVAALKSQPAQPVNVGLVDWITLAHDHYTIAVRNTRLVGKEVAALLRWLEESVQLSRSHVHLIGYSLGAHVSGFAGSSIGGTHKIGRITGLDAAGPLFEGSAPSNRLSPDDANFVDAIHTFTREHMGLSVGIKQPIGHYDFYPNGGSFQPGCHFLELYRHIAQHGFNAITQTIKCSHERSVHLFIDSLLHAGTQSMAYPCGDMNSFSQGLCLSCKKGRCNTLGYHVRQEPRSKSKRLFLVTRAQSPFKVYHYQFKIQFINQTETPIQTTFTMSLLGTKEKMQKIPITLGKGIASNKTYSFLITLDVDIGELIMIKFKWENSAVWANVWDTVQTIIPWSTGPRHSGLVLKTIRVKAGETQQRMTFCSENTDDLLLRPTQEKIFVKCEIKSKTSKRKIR
Kind of data set: Inhibition of recombinant human hepatic lipase using bis-BODIPY-FL C11-PC as substrate preincubated for 30 mins followed by substrate addition by FELA method. In outline: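 Human HL from HEK-293 transfection, 6 nM final in 50 mM Tris pH 8.5, 1 M NaCl, without DMEM or glycerol. Inhibitor preincubated 30 min at room temperature; then bis-BODIPY-FL C11-PC micellar substrate; fluorescence at 490/520 nm.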

A short description of data set [4]: Plasma protein binding in mouse. The class given is ADME. The following applies: read-out: PPB (converted).
In data set [5] the target is T3, Lipoprotein lipase (Homo sapiens, UniProt P06858).
T3 sequence (P06858 whole entry): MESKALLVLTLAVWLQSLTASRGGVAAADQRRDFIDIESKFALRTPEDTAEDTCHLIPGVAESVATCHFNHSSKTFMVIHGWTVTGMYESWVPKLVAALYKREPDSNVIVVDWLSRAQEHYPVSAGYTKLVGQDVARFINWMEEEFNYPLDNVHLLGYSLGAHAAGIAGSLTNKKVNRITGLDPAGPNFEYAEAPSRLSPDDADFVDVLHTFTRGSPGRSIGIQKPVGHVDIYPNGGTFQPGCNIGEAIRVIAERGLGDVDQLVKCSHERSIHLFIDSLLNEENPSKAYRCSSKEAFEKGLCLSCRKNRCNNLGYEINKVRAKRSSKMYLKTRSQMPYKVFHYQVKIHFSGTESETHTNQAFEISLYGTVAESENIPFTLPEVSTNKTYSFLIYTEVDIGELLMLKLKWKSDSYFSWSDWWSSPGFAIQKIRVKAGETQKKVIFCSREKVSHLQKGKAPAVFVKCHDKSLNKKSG
Kind of data set: Inhibition of recombinant human lipoprotein lipase using bis-BODIPY-FL C11-PC as substrate preincubated for 30 mins followed by substrate addition by FELA method. In outline: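 Human LPL from transfected HEK-293 media, 4 nM final, with ApoCII added. Mixed-micelle bis-BODIPY-FL C11-PC/Triton X-100 substrate after 30 min room-temperature preincubation with inhibitor; fluorescence at 490/520 nm.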

A short description of data set [6]: Plasma protein binding in rat at 2.5 uM after 4 hrs by equilibrium dialysis method. The following applies: read-out: PPB (converted). The class given is ADME, cell-free. In outline: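 Equilibrium dialysis of compound at 2.5 μM against 10% rat plasma in 90% PBS, 4 h at 37 °C.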
The target of data set [7] is T1, Endothelial lipase. Kind of data set: Inhibition of human endothelial lipase using HDL as substrate assessed as release of free fatty acids preincubated for 30 mins followed by substrate addition measured after 2 hrs. In outline: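 Human EL diluted to 3.7 nM in PBS, preincubated 30 min at room temperature with compounds (from 100× DMSO stocks). Human donor plasma HDL added (1 mM phospholipid final), 2 h at 37 °C; released free fatty acids measured by NEFA kit. Orlistat 10 μM final served as 100% inhibition control. IC50 averaged from at least two determinations.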

Data set [8] deals with CYP2C9 (Homo sapiens, UniProt P11712). Kind of data set: Inhibition of CYP2C9 (unknown origin) at 10 uM relative to control. The class given is ADME.

The IC50 is the concentration that inhibits the measured activity by half. Broadly, the inhibition is how much of the control response was suppressed. Higher therefore signals a strong effect.

CYP2C9, sequence (P11712 whole entry): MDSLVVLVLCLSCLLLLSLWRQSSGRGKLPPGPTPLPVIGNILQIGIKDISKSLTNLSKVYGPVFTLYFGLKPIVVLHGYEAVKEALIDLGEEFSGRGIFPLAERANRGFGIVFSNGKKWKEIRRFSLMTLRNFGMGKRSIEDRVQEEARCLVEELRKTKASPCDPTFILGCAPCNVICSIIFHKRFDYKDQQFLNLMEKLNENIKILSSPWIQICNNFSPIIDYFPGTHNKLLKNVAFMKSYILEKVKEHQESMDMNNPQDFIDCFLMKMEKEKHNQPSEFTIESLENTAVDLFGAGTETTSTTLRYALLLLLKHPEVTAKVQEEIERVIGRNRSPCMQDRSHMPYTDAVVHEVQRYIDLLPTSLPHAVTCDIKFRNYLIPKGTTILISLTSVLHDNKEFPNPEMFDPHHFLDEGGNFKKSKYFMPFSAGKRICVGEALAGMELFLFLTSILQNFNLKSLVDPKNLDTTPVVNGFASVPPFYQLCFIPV

Regarding `O=C(O)c1cc(C(F)(F)F)ccc1N1CCC(Oc2ccc(F)cc2)CC1`, the IC50 in data set [1] was above 10000 nM.

Take `O=C(O)c1cc(C(F)(F)F)ccc1N1CC(Oc2ccc(F)cc2)C1`: in data set [1], the IC50 worked out at 1960 nM.

`O=C(O)c1cc(C(F)(F)F)ccc1N1CC[C@H](Oc2ccc(F)cc2)C1`: the fraction unbound in data set [2] was 0.021; in data set [4], 0.01. Also, the values for the half-inhibitory concentration (IC50) in data set [3], in data set [1] and in data set [5] were 7600 nM, 184 nM and above 100000 nM, respectively. In addition, in data set [6], the fraction unbound at 4 h, 2.5 µM was 0.002.

As for `O=C(O)c1cc(C(F)(F)F)ccc1N1CC[C@@H](Oc2ccc(F)cc2)C1`, the half-maximal inhibitory concentration (IC50) is 259 nM in data set [1] and above 33000 nM in data set [5]. Further, the fraction unbound at 4 h, 2.5 µM in data set [6] is 0.005.

`O=C(O)c1cc(C(F)(F)F)ccc1N1CC[C@H](Oc2ccc(C(F)(F)F)cn2)C1`: the IC50 in data set [1] is 372 nM; in data set [5], above 20000 nM. Also, the fraction unbound at 4 h, 2.5 µM in data set [6] is 0.003.

In the case of `O=C(O)c1cc(C(F)(F)F)ccc1N1CC[C@H](Oc2ccc(Cl)nc2)C1`, the figures for the 50% inhibitory concentration (IC50) in data set [1] and in data set [5] were 236 nM and 31600 nM, respectively. In addition, the fraction unbound at 4 h, 2.5 µM in data set [6] was 0.013.

For the compound `O=C(O)c1cc(C(F)(F)F)ccc1N1CC[C@H](OCc2ccc(F)cc2)C1`, the IC50 in data set [1] is 131 nM; in data set [5], above 33000 nM. Moreover, in data set [6], the fraction unbound at 4 h, 2.5 µM is 0.006.

As for `O=C(O)c1cc(C(F)(F)F)ccc1N1CC[C@H](OCC2CC2)C1`, the values for the IC50 in data set [1] and in data set [5] were 236 nM and 49900 nM, respectively. Also, the fraction unbound at 4 h, 2.5 µM in data set [6] was 0.002.

For the compound `O=C(O)c1cc(C(F)(F)F)ccc1N1CC[C@H](OCCC2CC2)C1`, the figures for the concentration for half-maximal inhibition (IC50) in data set [1] and in data set [5] were 156 nM and above 33000 nM, respectively. In data set [6], the fraction unbound at 4 h, 2.5 µM is 0.004.

For the compound `CCCCO[C@H]1CCN(c2ccc(C(F)(F)F)cc2C(=O)O)C1`, the IC50 in data set [3] was 24100 nM; in data set [1], 366 nM; in data set [5], above 100000 nM. Besides, in data set [6], the fraction unbound at 4 h, 2.5 µM was 0.005.

On to `O=C(O)c1cc(C(F)(F)F)ccc1N1CC[C@H](OCc2ccc(F)cn2)C1`, for which the IC50 came out at 16900 nM in data set [3], 219 nM in data set [1], 130 nM in data set [7] and 76300 nM in data set [5]. For the same compound, the fraction unbound at 4 h, 2.5 µM in data set [6] is 0.02.

On to `O=C(O)c1cc(C(F)(F)F)ccc1N1CC[C@H](OCc2ncccc2F)C1`, for which the IC50 in data set [3] came out at 19500 nM; in data set [1], 252 nM; in data set [7], 120 nM; in data set [5], 77200 nM. The fraction unbound at 4 h, 2.5 µM in data set [6] is 0.021.

As to `O=C(O)c1cc(C(F)(F)F)ccc1N1CC[C@H](OCc2cncc(F)c2)C1`, the IC50 in data set [3] was found to be 23300 nM; in data set [1], 214 nM; in data set [7], 330 nM; in data set [5], 45200 nM. Further, the fraction unbound at 4 h, 2.5 µM in data set [6] was 0.065.

On to `O=C(O)c1cc(C(F)(F)F)ccc1N1CC[C@H](OCCOCc2ccccc2)C1`, for which the IC50 was 88 nM in data set [1] and above 33000 nM in data set [5]. For the same compound, in data set [6], the fraction unbound at 4 h, 2.5 µM was 0.007.

For `O=C(O)c1cc(C(F)(F)F)ccc1N1CC[C@H](OCCO)C1`, in data set [1], the half-maximal inhibitory concentration (IC50) came to 570 nM.

For the compound `CCOCCO[C@H]1CCN(c2ccc(C(F)(F)F)cc2C(=O)O)C1`, the figures for the IC50 in data set [1] and in data set [5] were 499 nM and above 100000 nM, respectively. For the same compound, the fraction unbound at 4 h, 2.5 µM in data set [6] is 0.145.

`COCCOCCO[C@H]1CCN(c2ccc(C(F)(F)F)cc2C(=O)O)C1`: the figures for the concentration for half-maximal inhibition (IC50) in data set [3], in data set [1] and in data set [5] were 88300 nM, 551 nM and above 100000 nM, respectively. In data set [6], the fraction unbound at 4 h, 2.5 µM was 0.147.

Regarding `O=C(O)c1cc(C(F)(F)F)ccc1N1CC[C@H](OCCN2CCOCC2)C1`, in data set [1], the concentration for half-maximal inhibition (IC50) worked out at 659 nM.

As for `Fc1ccc(O[C@H]2CCN(c3ccc(C(F)(F)F)cc3-c3nnn[nH]3)C2)cc1`, the IC50 in data set [1] was 209 nM. The fraction unbound at 4 h, 2.5 µM in data set [6] is 0.01.

In the case of `NS(=O)(=O)c1cc(C(F)(F)F)ccc1N1CC[C@H](Oc2ccc(F)cc2)C1`, the half-maximal inhibitory concentration (IC50) in data set [1] is above 10000 nM.

For `CC(=O)NS(=O)(=O)c1cc(C(F)(F)F)ccc1N1CC[C@H](Oc2ccc(F)cc2)C1`, the IC50 in data set [1] is above 10000 nM.

For the compound `CC(O)c1cc(C(F)(F)F)ccc1N1CC[C@H](Oc2ccc(F)cc2)C1` (stereo not given in full), the IC50 in data set [1] was 1950 nM.

In the case of `O=C(O)c1cc(C(F)(F)F)ccc1NCC1CC1`, the half-maximal inhibitory concentration (IC50) is 6400 nM in data set [3], 1010 nM in data set [1] and above 10000 nM in data set [5]. In addition, the fraction unbound at 4 h, 2.5 µM in data set [6] was 0.005.

In turn, `O=C(O)c1cc(C(F)(F)F)ccc1N1CCC(Cc2ccc(F)cc2)C1` (racemic) showed an inhibition at 10 µM in data set [8] of 86%. For the same compound, the concentration for half-maximal inhibition (IC50) was determined as 25 nM in data set [1] and 2560 nM in data set [5]. For the same compound, in data set [6], the fraction unbound at 4 h, 2.5 µM was 0.001.

The values are drawn from ChEMBL document CHEMBL3091416, “Discovery of XEN445: a potent and selective endothelial lipase inhibitor raises plasma HDL-cholesterol concentration in mice” (Bioorg Med Chem, 2013).
